Assay results taken from article PMC4797290 (Nucleic Acids Research, 2016).
No end group written: not given here.

What was measured:
Format in all cases: cell-based, Escherichia coli
[1] = tested on: E. coli SQ110 DTC 23S rRNA A2503C/A2059G double mutant; assay: MIC determination, E. coli SQ110 DTC 2503C/2059G double mutant; conditions: 23S rRNA double mutant; highest concentration 100 μM
Outline: (§1)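 E. coli SQ110 DTC background (single chromosomal rrn allele, tolC knockout) carrying 23S rRNA mutations. Cells grown exponentially in LB, diluted to A650 0.005 in 96-well plates. Peptide added in LB and 2-fold serially diluted from a top final concentration of 100 μM. Incubated overnight at 37°C with shaking. Growth read by alamarBlue addition.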

[2] = tested on: E. coli SQ110 DTC 23S rRNA A2503C mutant; assay: MIC determination, E. coli SQ110 DTC 2503C mutant; conditions: 23S rRNA mutant 2503C; highest concentration 100 μM
Outline: as §1

[3] = tested on: E. coli SQ110 DTC 23S rRNA 2059C mutant; assay: MIC determination, E. coli SQ110 DTC 2059C mutant; conditions: 23S rRNA mutant 2059C, first line so labelled (r6); highest concentration 100 μM
Outline: as §1

RRIRPRPPRLPRPRPRPLPFPRPGPRPIPRPLPFP [Bac7_1–35]
0.75 µM: MIC, SQ110 DTC 2503C/2059G [1] | MIC, SQ110 DTC 2503C [2] | MIC, SQ110 DTC 2059C [3]
